According to ChEMBL document CHEMBL1914305, “Synthesis and structure-activity evaluation of isatin-β-thiosemicarbazones with improved selective activity toward multidrug-resistant cells expressing P-glycoprotein” (J Med Chem, 2011):

Legend:
[1] = Cytotoxicity against human KB-3-1 cells after 72 hrs by MTT assay; format: functional, cell-based; conditions: KB 3-1, 72 h
Summary of the method: (§1)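 Grown in DMEM with 10% FBS. MTT assay: 4000 cells/well, 24 h settling, serial dilutions of drug, 72 h at 37 °C in 5% CO2. MTT in IMDM 4 h, then acidified ethanol 15 min, A570 with 690 nm background. Three experiments in triplicate. KB-V1-R comes from KB-V1 grown long-term drug-free.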

[2] = Selectivity ratio of IC50 for human KB-3-1 cells to IC50 for human KBV1 cells selected at 1 ug/mL vinblastine; format: functional
Summary of the method: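 Selectivity ratio: IC50 in the parental or empty-vector cells divided by IC50 in the P-gp-expressing cells (KB-V1, or ABCB1-transfected LLC-PK1). MTT assay: 4000 cells/well established for 24 h, then 72 h exposure to serially diluted drug at 37 °C, 5% CO2. MTT for 4 h, acidified ethanol lysis, A570 corrected at A690. IC50 is the concentration giving 50% of untreated absorbance, from at least three experiments.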

[3] = Cytotoxicity against vinblastine-selected human KBV1 cells after 72 hrs by MTT assay; format: functional, cell-based; conditions: KB-V1, 72 h
Summary of the method: as §1, with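 “background. IC50 is the concentration reducing absorbance to 50% of untreated control.” for “background.”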

Compound | IC50 [1] | Ratio IC50 [2] | IC50 [3]
CC(C)NC(=S)N/N=C1\C(=O)Nc2ccccc21 | 39.3 µM | 3.8 | 10.2 µM
O=C1Nc2ccccc2/C1=N/NC(=S)Nc1ccc(O)cc1 | 35.8 µM | 1.7 | 21.6 µM
O=C1Nc2ccccc2/C1=N/NC(=S)Nc1ccccc1 | 3.53 µM | 2.4 | 1.47 µM
O=C1Nc2ccccc2/C1=N/NC(=S)Nc1ccc(F)cc1 | 14.2 µM | 7.4 | 1.92 µM
O=C1Nc2ccccc2/C1=N/NC(=S)NC1CCCCC1 | 9.14 µM | 2.1 | 4.38 µM
O=C1Nc2ccccc2/C1=N/NC(=S)Nc1cccc2ccccc12 | 5.12 µM | 2.3 | 2.21 µM
COc1cc(NC(=S)N/N=C2\C(=O)Nc3ccccc32)cc(OC)c1OC | 11.1 µM | 3.2 | 3.49 µM
O=C1Nc2ccccc2/C1=N/NC(=S)Nc1ccc(C(F)(F)F)cc1 | 8.59 µM | 4.1 | 2.1 µM
O=C1Nc2ccccc2/C1=N/NC(=S)NCc1ccccc1 | 11.7 µM | 1.5 | 7.63 µM
O=C1Nc2ccccc2/C1=N/NC(=S)Nc1ccc(Oc2ccccc2)cc1 | 5.72 µM | 3.4 | 1.67 µM
O=C1Nc2ccccc2/C1=N/NC(=S)Nc1c(F)cc(F)cc1F | 38.4 µM | 5.3 | 7.28 µM
CN(C)c1ccc(NC(=S)N/N=C2\C(=O)Nc3ccccc32)cc1 | 6.95 µM | 3 | 2.32 µM
O=C1Nc2ccccc2/C1=N/NC(=S)Nc1cccnc1 | > 50 µM | – | > 50 µM
O=C1Nc2ccccc2/C1=N/NC(=S)Nc1ccc(C(=O)O)cc1 | > 50 µM | – | > 50 µM
CCc1ccc(NC(=S)N/N=C2\C(=O)Nc3ccccc32)cc1 | 4.05 µM | 3 | 1.34 µM
